In ChEMBL document CHEMBL1821678, “Synthesis and bio-activity evaluation of tetraphenyl(phenylamino) methylene bisphosphonates as antioxidant agents and as potent inhibitors of osteoclasts in vitro” (Eur J Med Chem, 2011):
≈ marks a conversion by molar mass, not a printed value.

Columns and labels:
Osteoclast [1] = assay: In-vitro antibone resorptive activity Sprague-Dawley rat pup long bone osteoclasts assessed as compound concentration causing inhibition of bone resorption after 72 hrs by MTT assay; format: functional
How it was run: (§1)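 Osteoclasts scraped from long bones of 1–2-day-old Sprague–Dawley rat pups into Hepes-buffered DMEM with 7–10% heat-inactivated FCS; attached 30 min to bovine cortical bone slices, unattached cells rinsed off. Treated at 10, 50, 100 and 250 μM, 37 °C, 5% CO2; harvested at 24, 48, 72 h; MTT viability read at 492 nm, triplicates; inhibitory ratio reported. Alendronate reference.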

Osteoclast [2] = assay: In-vitro antibone resorptive activity Sprague-Dawley rat pup long bone osteoclasts assessed as compound concentration causing inhibition of bone resorption after 24 hrs by MTT assay; format: functional; how it was run: as §1
Osteoclast [3] = assay: In-vitro antibone resorptive activity Sprague-Dawley rat pup long bone osteoclasts assessed as compound concentration causing inhibition of bone resorption after 48 hrs by MTT assay; format: functional; how it was run: as §1
[4] = Antioxidant activity assessed as potassium ferricyanide ion reducing power after 20 mins by spectrophotometry; format: functional
How it was run: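 Compounds (50–100 μM) mixed with phosphate buffer (0.2 M, pH 6.6) and 1% potassium ferricyanide, 50 °C for 20 min; 10% TCA added, centrifuged; upper layer diluted with water plus 0.1% ferric chloride; absorbance at 700 nm, higher absorbance = greater reducing power. Vitamin C standard.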

[5] = test system: Radical scavenging activity; assay: Antioxidant activity assessed as DPPH free radical scavenging activity after 30 mins; format: functional
How it was run: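 DPPH (85 μM) added to medium containing a range of test concentrations; incubated 30 min at room temperature; decrease in absorbance read at 518 nm. Ascorbic acid served as reference for maximal decrease. Activity expressed as % inhibition of DPPH absorbance relative to standard; IC50 derived.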

Liver = assay: Antioxidant activity in rat liver cells assessed as inhibition of Fe(2+)-asocrbate complex system-induced lipid peroxidation by TBARS assay; format: functional, cell-based
How it was run: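 Lipid peroxidation in rat liver cells induced by Fe2+–ascorbate complex; measured as thiobarbituric acid reacting substances (TBARS). Vitamin C standard; IC50 derived.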

SMILES | inhibitory concentration (Osteoclast [1]) | Concentration causing inhibition of bone resorption (Osteoclast [2]) | Concentration causing inhibition of bone resorption (Osteoclast [3]) | IC50 [4] | IC50 [5] | IC50 (Liver) | INH (Osteoclast [2]) | INH (Osteoclast [3])
O=[N+]([O-])c1cc(NC(P(=O)(Oc2ccccc2)Oc2ccccc2)P(=O)(Oc2ccccc2)Oc2ccccc2)ccc1F | 8.1 µM | 31.2 µM | 19.1 µM | 2.27 µg/mL (≈ 3.58 µM) | 30.1 µg/mL (≈ 47.4 µM) | 78.5 µg/mL (≈ 124 µM) | – | –
COc1ccc(NC(P(=O)(Oc2ccccc2)Oc2ccccc2)P(=O)(Oc2ccccc2)Oc2ccccc2)cc1 | 67.7 µM | 138.7 µM | 102.6 µM | 2.73 µg/mL (≈ 4.54 µM) | 40.7 µg/mL (≈ 67.7 µM) | 89.8 µg/mL (≈ 149 µM) | – | –
O=P(Oc1ccccc1)(Oc1ccccc1)C(Nc1ccc(Cl)cc1)P(=O)(Oc1ccccc1)Oc1ccccc1 | 71.8 µM | 191.4 µM | 140.3 µM | 2.71 µg/mL (≈ 4.47 µM) | 41.5 µg/mL (≈ 68.5 µM) | 87.5 µg/mL (≈ 144 µM) | – | –
O=P(Oc1ccccc1)(Oc1ccccc1)C(Nc1ccc(F)cc1)P(=O)(Oc1ccccc1)Oc1ccccc1 | 56.4 µM | 126.1 µM | 89.1 µM | 2.86 µg/mL (≈ 4.85 µM) | 48.2 µg/mL (≈ 81.8 µM) | 86.2 µg/mL (≈ 146 µM) | – | –
O=[N+]([O-])c1cccc(NC(P(=O)(Oc2ccccc2)Oc2ccccc2)P(=O)(Oc2ccccc2)Oc2ccccc2)c1 | 14.6 µM | 49.6 µM | 28.8 µM | 2.09 µg/mL (≈ 3.39 µM) | 39.6 µg/mL (≈ 64.2 µM) | 85.7 µg/mL (≈ 139 µM) | – | –
O=P(Oc1ccccc1)(Oc1ccccc1)C(Nc1ccc(F)c(Cl)c1)P(=O)(Oc1ccccc1)Oc1ccccc1 | 10.4 µM | 32.7 µM | 21.6 µM | 2.14 µg/mL (≈ 3.43 µM) | 32.9 µg/mL (≈ 52.7 µM) | 80.6 µg/mL (≈ 129 µM) | – | –
Cc1ncc(NC(P(=O)(Oc2ccccc2)Oc2ccccc2)P(=O)(Oc2ccccc2)Oc2ccccc2)s1 | 48.8 µM | 88.4 µM | 64.2 µM | 3.01 µg/mL (≈ 5.08 µM) | 58.4 µg/mL (≈ 98.6 µM) | 75.2 µg/mL (≈ 127 µM) | – | –
O=[N+]([O-])c1ncc(NC(P(=O)(Oc2ccccc2)Oc2ccccc2)P(=O)(Oc2ccccc2)Oc2ccccc2)s1 | 51.6 µM | 106.6 µM | 87.7 µM | 3.54 µg/mL (≈ 5.68 µM) | 48.6 µg/mL (≈ 77.9 µM) | 97.9 µg/mL (≈ 157 µM) | – | –
O=P(Oc1ccccc1)(Oc1ccccc1)C(Nc1cccc2ncsc12)P(=O)(Oc1ccccc1)Oc1ccccc1 | 54.5 µM | 125.9 µM | 95.9 µM | 2.44 µg/mL (≈ 3.88 µM) | 47.9 µg/mL (≈ 76.2 µM) | 84.9 µg/mL (≈ 135 µM) | – | –
NCCCC(O)(P(=O)(O)O)P(=O)(O)O [ALENDRONIC ACID] | 20.4 µM | – | – | – | – | – | 52.7 µM | 29.6 µM
O=C1O[C@H]([C@@H](O)CO)C(O)=C1O [ASCORBIC ACID] | – | – | – | 2.51 µg/mL (≈ 14.3 µM) | 32.2 µg/mL (≈ 183 µM) | 75.2 µg/mL (≈ 427 µM) | – | –
O=P(Oc1ccccc1)(Oc1ccccc1)C(Nc1ccccc1)P(=O)(Oc1ccccc1)Oc1ccccc1 [TETRAPHENYL(PHENYLAMINO)METHYLENE DIPHOSPHONATE] | 104.4 µM | 201.6 µM | 168.2 µM | 3.12 µg/mL (≈ 5.46 µM) | 80.6 µg/mL (≈ 141 µM) | 96 µg/mL (≈ 168 µM) | – | –
